Results on 7 compounds are retold here after ChEMBL document CHEMBL2062469, “1-(2-Mercaptobenzenesulfonyl)-3-hydroxyguanidines--novel potent antiproliferatives, synthesis and in vitro biological activity” (2012).

What all share (format): functional
The subject of one experiment is MDA-MB-231. The experiment is described as follows: Cytostatic activity against human MDA-MB-231/ATCC cells. The method, boiled down: (§1)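 NCI-60 human tumor cell line screen run by the US National Cancer Institute under the NIH Developmental Therapeutics Program protocol. A single-dose prescreen at 10 µM came first. Selected compounds then went into the 5-dose assay. Cytostatic activity is reported as GI50 (µM).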

The test system of another experiment is U-251. Briefly: Cytostatic activity against human U251 cells. The method, boiled down: (§2)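 Human tumour cell lines from the NCI-60 panel, tested at the US National Cancer Institute under the NIH Developmental Therapeutics Program protocol. A single-dose prescreen at 10 µM came first. Selected compounds then went to a 5-dose assay, which gave GI50 and TGI values in µM.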

A further experiment deals with SF-268. Briefly: Cytostatic activity against human SF268 cells. The method, boiled down:
as §1

The test system of a further experiment is MDA-MB-435. Briefly: Cytostatic activity against human MDA-MB-435 cells. The method, boiled down:
as §1

A further experiment has as its system UACC-62. Briefly: Cytostatic activity against human UACC62 cells. The method, boiled down: as §2
A further experiment concerns IGROV-1. The experiment is described as follows: Cytostatic activity against human IGROV1 cells. The method, boiled down: as §1
For another experiment, the system named is UACC-257. Briefly: Cytostatic activity against human UACC257 cells. The method in brief: as §2
Another experiment concerns OVCAR-3. Briefly: Cytostatic activity against human OVCAR3 cells. The method in brief:
as §1

The next experiment relates to Hs-578T. The experiment is described as follows: Cytostatic activity against human Hs 578T cells. The method, boiled down:
as §1

Another experiment deals with HT-29. The experiment is described as follows: Cytostatic activity against human HT-29 cells. The method in brief:
as §1

In another experiment the test system is SNB-75. Briefly: Cytostatic activity against human SNB75 cells. The method, boiled down:
as §2

Another experiment has as its system NCI-H522. Briefly: Cytostatic activity against human NCI-H522 cells. The method, boiled down:
as §1

The subject of another experiment is NCI-H460. The experiment is described as follows: Cytostatic activity against human NCI-H460 cells. The method in brief: as §1
Another experiment has as its system M14. Briefly: Cytostatic activity against human M14 cells. The method in brief:
as §1

A further experiment deals with UO-31. Briefly: Cytostatic activity against human UO31 cells. The method, boiled down:
as §2

The subject of another experiment is Malme-3M. Briefly: Cytostatic activity against human MALME-3M cells. The method in brief: as §1

In the case of `N=C(NO)NS(=O)(=O)c1cc(-c2nc(-c3ccccc3)cs2)c(Cl)cc1SCc1ccc2c(c1)OCO2`, the GI50 in the experiment with MDA-MB-231 was determined as 2340 nM; with U-251, 1950 nM; in the experiment on SF-268, 1860 nM; in the experiment on MDA-MB-435, 2000 nM; with UACC-62 it was 2140 nM; in the experiment on IGROV-1, 2820 nM.
On to `N=C(NO)NS(=O)(=O)c1cc(-c2nc(-c3ccccc3)no2)c(Cl)cc1SCc1ccc2c(c1)OCO2`, for which the GI50 with UACC-257 worked out at 2000 nM; with OVCAR-3 it was 1700 nM; with Hs-578T, 2630 nM; with HT-29, 2000 nM; with SF-268 it was 1910 nM; in the experiment with SNB-75 it was 1550 nM. For the same compound, the GI50 with NCI-H522 worked out at 1290 nM; in the experiment with UACC-62, 1820 nM; with NCI-H460 it was 2040 nM; with M14, 1910 nM; in the experiment with UO-31, 1660 nM; in the experiment with Malme-3M, 2190 nM. Moreover, the GI50 with IGROV-1 worked out at 2570 nM.
Regarding `N=C(NO)NS(=O)(=O)c1cc(-c2nc(-c3ccc(Cl)cc3)no2)c(Cl)cc1SCc1ccc2c(c1)OCO2`, the GI50 in the experiment on UACC-257 is 1910 nM; in the experiment on OVCAR-3, 1700 nM; in the experiment with Hs-578T, 2690 nM; with HT-29, 1820 nM; in the experiment with SF-268, 1820 nM; in the experiment with SNB-75, 1740 nM. Besides, the GI50 in the experiment with NCI-H522 was determined as 1020 nM; in the experiment on UACC-62, 1700 nM; in the experiment with NCI-H460, 2140 nM; with M14, 1860 nM; with UO-31, 1910 nM; in the experiment with Malme-3M it was 2630 nM. This compound gave a GI50 in the experiment on IGROV-1 of 2140 nM.
Take `COc1cc(CSc2cc(Cl)c(-c3nnc(-c4ccccc4)s3)cc2S(=O)(=O)NC(=N)NO)cc(OC)c1OC`: the GI50 in the experiment on UACC-257 is 6030 nM; in the experiment on OVCAR-3, 2190 nM; in the experiment on Hs-578T it was 3310 nM; with HT-29, 4170 nM; with SF-268, 2400 nM; with SNB-75, 1860 nM. Moreover, the GI50 came out at 2040 nM with NCI-H522; 3240 nM with UACC-62; 3240 nM in the experiment on NCI-H460; 4070 nM in the experiment with M14; 3980 nM in the experiment with UO-31; 3090 nM in the experiment on Malme-3M. In the experiment on IGROV-1, the GI50 came to 3720 nM.
As for `COc1cc(CSc2cc(Cl)c(-c3nnc(-c4ccc(Cl)cc4)s3)cc2S(=O)(=O)NC(=N)NO)cc(OC)c1OC`, the GI50 with UACC-257 came out at 26300 nM; in the experiment with OVCAR-3, 10200 nM; in the experiment with Hs-578T, 8130 nM; with HT-29 it was 6760 nM; with SF-268 it was 9550 nM; in the experiment on SNB-75, 25700 nM. Besides, the GI50 in the experiment on NCI-H522 was 8910 nM; in the experiment on UACC-62 it was 16200 nM; in the experiment on NCI-H460, 34700 nM; in the experiment with M14 it was 40700 nM; with UO-31 it was 44700 nM; in the experiment with Malme-3M, 97700 nM. This compound showed a concentration for 50% growth inhibition (GI50) in the experiment on IGROV-1 of 58900 nM.
For the compound `COc1cc(CSc2cc(Cl)c(-c3nc(-c4ccccc4)no3)cc2S(=O)(=O)NC(=N)NO)cc(OC)c1OC`, the GI50 in the experiment on UACC-257 came to 13200 nM; in the experiment with OVCAR-3 it was 4790 nM; with Hs-578T, 7410 nM; in the experiment on HT-29 it was 7240 nM; in the experiment with SF-268, 6920 nM; with SNB-75 it was 3980 nM. Besides, the GI50 in the experiment on NCI-H522 is 3800 nM; in the experiment on UACC-62, 3090 nM; in the experiment on NCI-H460, 4370 nM; in the experiment with M14, 6610 nM; with UO-31 it was 4470 nM; in the experiment on Malme-3M, 13500 nM. The GI50 in the experiment on IGROV-1 was determined as 5620 nM.
Take `COc1cc(CSc2cc(Cl)c(-c3nc(-c4ccc(Cl)cc4)no3)cc2S(=O)(=O)NC(=N)NO)cc(OC)c1OC`: the GI50 in the experiment on UACC-257 amounted to 9330 nM; in the experiment with OVCAR-3 it was 1910 nM; in the experiment with Hs-578T it was 4170 nM; in the experiment with HT-29, 2950 nM; in the experiment with SF-268, 2950 nM; in the experiment with SNB-75, 2950 nM. Also, the GI50 was 2140 nM in the experiment with NCI-H522; 1950 nM in the experiment with UACC-62; 2240 nM with NCI-H460; 2190 nM in the experiment on M14; 3160 nM in the experiment on UO-31; 7760 nM in the experiment with Malme-3M. In the experiment with IGROV-1, this compound registered a GI50 of 3800 nM.
